# Experimental data taken from ChEMBL document CHEMBL1629527, “In vitro antifungal activities of bis(alkylpyridinium)alkane compounds against pathogenic yeasts and molds” (Antimicrob Agents Chemother, 2010).
# What was measured:
# Cryptococcus neoformans [1] = assay: Antifungal activity against Cryptococcus neoformans after 24 to 72 hrs by broth microdilution method; format: functional
# In short: (§1)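 Broth microdilution MIC per CLSI M27-A3 (yeasts) or M38-A2 (molds). RPMI 1640 with L-glutamine, without bicarbonate, buffered to pH 7.0 with 0.165 M MOPS. Final test range for the compounds was 0.175–87.5 μM. Incubation at 35°C with visual reading at 24–72 h. MIC was the lowest concentration giving 100% inhibition versus the growth control (azoles 50% or 100%, by organism). Each isolate was run in duplicate in two independent experiments.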
# [2] = test system: Cryptococcus gattii species complex; assay: Antifungal activity against Cryptococcus gattii after 24 to 72 hrs by broth microdilution method; format: functional, Cryptococcus bacillisporus; in short: as §1
# Candida albicans [3] = assay: Antifungal activity against Candida albicans after 48 to 72 hrs; format: functional
# In short: (§2)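 MFC: after the MIC read, 30-μl aliquots from each well without visible growth were plated onto Sabouraud dextrose agar and incubated at 35°C. Reading was at 48–72 h for yeasts and up to 7 days for molds. MFC was the lowest concentration with no colonies.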
# Candida tropicalis [4] = assay: Antifungal activity against Candida tropicalis after 48 to 72 hrs; format: functional; in short: as §2
# Nakaseomyces glabratus [5] = assay: Antifungal activity against Candida glabrata after 48 to 72 hrs; format: functional; in short: as §2
# Candida parapsilosis [6] = assay: Antifungal activity against Candida parapsilosis after 48 to 72 hrs; format: functional; in short: as §2
# Pichia kudriavzevii [7] = assay: Antifungal activity against Candida krusei after 48 to 72 hrs; format: functional; in short: as §2
# Candida dubliniensis [8] = assay: Antifungal activity against Candida dubliniensis after 48 to 72 hrs; format: functional; in short: as §2
# [9] = test system: Meyerozyma guilliermondii; assay: Antifungal activity against Candida guilliermondii after 48 to 72 hrs; format: functional; in short: as §2
# Clavispora lusitaniae [10] = assay: Antifungal activity against Candida lusitaniae after 48 to 72 hrs; format: functional; in short: as §2
# Cryptococcus neoformans [11] = assay: Antifungal activity against Cryptococcus neoformans after 48 to 72 hrs; format: functional; in short: as §2
# [12] = test system: Cryptococcus gattii species complex; assay: Antifungal activity against Cryptococcus gattii after 48 to 72 hrs; format: functional, Cryptococcus bacillisporus; in short: as §2
# [13] = Toxicity against human erythrocytes assessed as hemolysis; format: cell-based, Erythrocyte
# Candida tropicalis [14] = assay: Antifungal activity against Candida tropicalis after 24 to 72 hrs by broth microdilution method; format: functional; in short: as §1
# Nakaseomyces glabratus [15] = assay: Antifungal activity against Candida glabrata after 24 to 72 hrs by broth microdilution method; format: functional; in short: as §1
# Candida parapsilosis [16] = assay: Antifungal activity against Candida parapsilosis after 24 to 72 hrs by broth microdilution method; format: functional; conditions: Lodderomyces parapsilosis; in short: as §1
# Pichia kudriavzevii [17] = assay: Antifungal activity against Candida krusei after 24 to 72 hrs by broth microdilution method; format: functional; in short: as §1
# Candida dubliniensis [18] = assay: Antifungal activity against Candida dubliniensis after 24 to 72 hrs by broth microdilution method; format: functional; in short: as §1
# Cryptococcus neoformans [19] = assay: Antifungal activity against Cryptococcus neoformans 05-202523 after 48 to 72 hrs; format: functional; in short: as §2
# Aspergillus flavus [20] = assay: Antifungal activity against Aspergillus flavus ATCC 204304 after 48 to 72 hrs; format: functional; in short: as §2
# Exophiala spinifera = assay: Antifungal activity against Exophiala spinifera 03-200803 after 24 to 72 hrs by broth microdilution method; format: functional
# In short: (§3)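 Mold isolates subcultured on potato dextrose agar, then tested by CLSI M38-A2 broth microdilution in RPMI 1640 (L-glutamine, no bicarbonate) buffered to pH 7.0 with 0.165 M MOPS. Compounds were dissolved in water and tested at a final 0.175–87.5 μM. Plates were incubated at 35°C. MIC was read visually as the lowest concentration giving 100% inhibition versus the growth control. Each isolate was run in duplicate in two independent experiments.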
# Fusarium solani = assay: Antifungal activity against Fusarium solani 04-203102 after 24 to 72 hrs by broth microdilution method; format: functional; in short: as §3
# Rhizopus arrhizus = assay: Antifungal activity against Rhizopus oryzae 05-203111 after 24 to 72 hrs by broth microdilution method; format: functional; in short: as §3
# Aspergillus flavus [21] = assay: Antifungal activity against Aspergillus flavus ATCC 204304 after 24 to 72 hrs by broth microdilution method; format: functional; in short: as §1
# Aspergillus flavus [22] = assay: Antifungal activity against Aspergillus flavus 05-203758 after 24 to 72 hrs by broth microdilution method; format: functional; in short: as §1
# Aspergillus terreus = assay: Antifungal activity against Aspergillus terreus 05-202844 after 24 to 72 hrs by broth microdilution method; format: functional; in short: as §1
# Lomentospora prolificans = assay: Antifungal activity against Scedosporium prolificans 05-203060 after 24 to 72 hrs by broth microdilution method; format: functional; in short: as §3
# Scedosporium apiospermum = assay: Antifungal activity against Scedosporium apiospermum 05-203100 after 24 to 72 hrs by broth microdilution method; format: functional; in short: as §3
# Lichtheimia corymbifera = assay: Antifungal activity against Absidia corymbifera 04-200170 after 24 to 72 hrs by broth microdilution method; format: functional; in short: as §1
# Aspergillus fumigatus = assay: Antifungal activity against Aspergillus fumigatus ATCC 204305 after 24 to 72 hrs by broth microdilution method; format: functional; in short: as §1
# [23] = test system: Cryptococcus gattii species complex; assay: Antifungal activity against Cryptococcus gattii 05-200122 after 24 to 72 hrs by broth microdilution method; format: functional, Cryptococcus bacillisporus; in short: as §1
# Candida tropicalis [24] = assay: Antifungal activity against Candida tropicalis 04-202361 after 24 to 72 hrs by broth microdilution method; format: functional; in short: as §1
# Nakaseomyces glabratus [25] = assay: Antifungal activity against Candida glabrata 04-202345 after 24 to 72 hrs by broth microdilution method; format: functional; in short: as §1
# Candida parapsilosis [26] = assay: Antifungal activity against Candida parapsilosis 04-202398 after 24 to 72 hrs by broth microdilution method; format: functional; conditions: Lodderomyces parapsilosis; in short: as §1
# Pichia kudriavzevii [27] = assay: Antifungal activity against Candida krusei 04-202328 after 24 to 72 hrs by broth microdilution method; format: functional; in short: as §1
# Pichia kudriavzevii [28] = assay: Antifungal activity against Candida krusei ATCC 6258 after 24 to 72 hrs by broth microdilution method; format: functional; in short: as §1
# Candida albicans [29] = assay: Antifungal activity against Candida albicans ATCC 10231 after 24 to 72 hrs by broth microdilution method; format: functional; in short: as §1
# Clavispora lusitaniae [30] = assay: Antifungal activity against Candida lusitaniae after 24 to 72 hrs by broth microdilution method; format: functional; in short: as §1
smiles,measurement,setting,value
CCCCCc1cc[n+](CCCCCCCCCCCC[n+]2ccc(CCCCC)c(C)c2)cc1C.[Cl-].[Cl-],MIC,Cryptococcus neoformans [1],1.28 mg/L
same,MIC50,Cryptococcus neoformans [1],0.79 mg/L
same,MIC90,Cryptococcus neoformans [1],3.11 mg/L
same,MIC,[2],0.79 mg/L
same,MIC50,[2],0.79 mg/L
same,MIC90,[2],0.79 mg/L
same,MFC50,Candida albicans [3],1.56 mg/L
same,MFC90,Candida albicans [3],1.56 mg/L
same,MFC,Candida albicans [3]; Candida albicans,0.79 mg/L
same,MFC50,Candida tropicalis [4],0.79 mg/L
same,MFC90,Candida tropicalis [4],1.56 mg/L
same,MFC,Candida tropicalis [4]; Candida tropicalis,0.39 mg/L
same,MFC50,Nakaseomyces glabratus [5],0.79 mg/L
same,MFC90,Nakaseomyces glabratus [5],1.56 mg/L
same,MFC,Nakaseomyces glabratus [5]; Nakaseomyces glabratus,0.39 mg/L
same,MFC50,Candida parapsilosis [6],49.5 mg/L
same,MFC90,Candida parapsilosis [6],49.5 mg/L
same,MFC,Candida parapsilosis [6]; Lodderomyces parapsilosis,49.5 mg/L
same,MFC50,Pichia kudriavzevii [7],6.22 mg/L
same,MFC90,Pichia kudriavzevii [7],6.22 mg/L
same,MFC,Pichia kudriavzevii [7]; Pichia kudriavzevii,0.79 mg/L
same,MFC50,Candida dubliniensis [8],0.79 mg/L
same,MFC90,Candida dubliniensis [8],1.56 mg/L
same,MFC,Candida dubliniensis [8]; Candida dubliniensis,0.79 mg/L
same,MFC50,[9],0.79 mg/L
same,MFC90,[9],1.56 mg/L
same,MFC,[9]; Meyerozyma guilliermondii,0.39 mg/L
same,MFC50,Clavispora lusitaniae [10],3.11 mg/L
same,MFC90,Clavispora lusitaniae [10],6.22 mg/L
same,MFC,Clavispora lusitaniae [10]; Clavispora lusitaniae,1.56 mg/L
same,MFC50,Cryptococcus neoformans [11],0.79 mg/L
same,MFC90,Cryptococcus neoformans [11],12.45 mg/L
same,MFC,Cryptococcus neoformans [11]; Cryptococcus neoformans,0.79 mg/L
same,MFC50,[12],0.79 mg/L
same,MFC90,[12],0.79 mg/L
same,MFC,[12]; Cryptococcus gattii species complex,0.79 mg/L
same,HC50,[13],> 129 µM
same,IC50,[13],> 48 µM
same,MIC,Candida tropicalis [14],0.79 mg/L
same,MIC50,Candida tropicalis [14],0.79 mg/L
same,MIC90,Candida tropicalis [14],0.79 mg/L
same,MIC,Nakaseomyces glabratus [15],0.642 mg/L
same,MIC50,Nakaseomyces glabratus [15],0.79 mg/L
same,MIC90,Nakaseomyces glabratus [15],0.79 mg/L
same,MIC,Candida parapsilosis [16],30.6 mg/L
same,MIC50,Candida parapsilosis [16],24.9 mg/L
same,MIC90,Candida parapsilosis [16],49.5 mg/L
same,MIC,Pichia kudriavzevii [17],3.12 mg/L
same,MIC50,Pichia kudriavzevii [17],3.11 mg/L
same,MIC90,Pichia kudriavzevii [17],6.22 mg/L
same,MIC,Candida dubliniensis [18],0.908 mg/L
same,MIC50,Candida dubliniensis [18],0.79 mg/L
same,MIC90,Candida dubliniensis [18],0.79 mg/L
same,MFC,Cryptococcus neoformans [19],25.3 mg/L
same,MFC,Aspergillus flavus [20],25.3 mg/L
same,MIC,Exophiala spinifera,0.79 mg/L
same,MIC,Fusarium solani,12.7 mg/L
same,MIC,Rhizopus arrhizus,1.58 mg/L
same,MIC,Aspergillus flavus [21],12.7 mg/L
same,MIC,Aspergillus flavus [22],25.3 mg/L
same,MIC,Aspergillus terreus,0.7 mg/L
same,MIC,Lomentospora prolificans,1.58 mg/L
same,MIC,Scedosporium apiospermum,6.3 mg/L
same,MIC,Lichtheimia corymbifera,50.7 mg/L
same,MIC,Aspergillus fumigatus,25.3 mg/L
same,MIC,[23],0.79 mg/L
same,MIC,Candida tropicalis [24],0.79 mg/L
same,MIC,Nakaseomyces glabratus [25],0.79 mg/L
same,MIC,Candida parapsilosis [26],25.3 mg/L
same,MIC,Pichia kudriavzevii [27],6.3 mg/L
same,MIC,Pichia kudriavzevii [28],6.3 mg/L
same,MIC,Candida albicans [29],1.58 mg/L
same,MIC,Clavispora lusitaniae [30],2.71 mg/L
same,MIC50,Clavispora lusitaniae [30],3.11 mg/L
same,MIC90,Clavispora lusitaniae [30],3.11 mg/L
